Results reported in ChEMBL document CHEMBL3045665, “Synthesis and in vitro antiproliferative activity of novel (4-chloro- and 4-acyloxy-2-butynyl)thioquinolines” (2011).
In brackets after ≈: the same amount, converted by molar mass.

Legend:
Format in all cases: functional
[1] = test system: T47D; experiment: Antiproliferative activity against Homo sapiens (human) T47D cells after 72 hr; conditions: read-out: ID50 (the source's name)
Method in brief: (§1)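 Cells in opti-MEM with 2 mM glutamine, streptomycin, penicillin and 5% FCS at 37°C and 5% CO2. Plated at 10^4 cells/well 24 h before treatment, then exposed 72 h to 0.1–100 µg/ml (1 mg/ml stock in 10% DMSO, diluted in medium). Cells fixed with cold 50% TCA, stained with 0.4% SRB, dye extracted in 10 mM Tris, OD 540 nm. ID50 versus untreated control. Triplicates, 3–5 experiments.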

[2] = Antiproliferative activity against Homo sapiens (human) SW707 cells after 72 hr; conditions: SW707, 72 h, read-out: ID50 (the source's name); method in brief: as §1
[3] = test system: B16; experiment: Antiproliferative activity against Mus musculus (mouse) B16 cells after 72 hr; conditions: B16, 72 h, read-out: ID50 (the source's name); method in brief: as §1
[4] = test system: CCRF-CEM; experiment: Antiproliferative activity against Homo sapiens (human) CCRF-CEM cells after 72 hr; conditions: read-out: ID50 (the source's name)
Method in brief: (§2)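 Leukemia cells were grown in suspension in opti-MEM with 2 mM glutamine, antibiotics and 5% FCS (37°C, 5% CO2) and seeded at 10^4 cells/well 24 h beforehand. They were exposed 72 h to 0.1–100 µg/ml (1 mg/ml stock in 10% DMSO). MTT was added for the final 3–4 h, followed by SDS/DMF lysis for 24 h and OD at 570 nm. ID50 is relative to untreated control; triplicates, 3–5 experiments.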

[5] = test system: P388; experiment: Antiproliferative activity against Mus musculus (mouse) P388 cells after 72 hr; conditions: P388, 72 h, read-out: ID50 (the source's name); method in brief: as §2

Compound	IC50 [1]	IC50 [3]	IC50 [4]	IC50 [5]	IC50 [2]
ClCC#CCSc1cnc2ccccc2c1Cl	3.2 µg/mL (≈ 11.3 µM)	4 µg/mL (≈ 14.2 µM)	3.7 µg/mL (≈ 13.1 µM)	13.4 µg/mL (≈ 47.5 µM)	3.3 µg/mL (≈ 11.7 µM)
CSc1cnc2ccccc2c1SCC#CCCl	3.9 µg/mL (≈ 13.3 µM)	16.9 µg/mL (≈ 57.5 µM)	2.5 µg/mL (≈ 8.51 µM)	2.7 µg/mL (≈ 9.19 µM)	3.7 µg/mL (≈ 12.6 µM)
CSc1cnc2ccccc2c1[Se]CC#CCCl	0.7 µg/mL (≈ 2.05 µM)	3.5 µg/mL (≈ 10.3 µM)	1.7 µg/mL (≈ 4.99 µM)	0.4 µg/mL (≈ 1.17 µM)	3.2 µg/mL (≈ 9.39 µM)
C#CCSc1cnc2ccccc2c1SCC#CCCl	5.8 µg/mL (≈ 18.2 µM)	52.8 µg/mL (≈ 166 µM)	2.9 µg/mL (≈ 9.12 µM)	3 µg/mL (≈ 9.44 µM)	12.9 µg/mL (≈ 40.6 µM)
C#CCSc1cnc2ccccc2c1[Se]CC#CCCl	0.4 µg/mL (≈ 1.1 µM)	7.1 µg/mL (≈ 19.5 µM)	1.8 µg/mL (≈ 4.93 µM)	0.8 µg/mL (≈ 2.19 µM)	3.2 µg/mL (≈ 8.77 µM)
OCC#CCSc1cnc2ccccc2c1SCC#CCCl	5.3 µg/mL (≈ 15.2 µM)	43.4 µg/mL (≈ 125 µM)	3.3 µg/mL (≈ 9.49 µM)	5.1 µg/mL (≈ 14.7 µM)	19.8 µg/mL (≈ 56.9 µM)
OCC#CCSc1cnc2ccccc2c1[Se]CC#CCCl	1.7 µg/mL (≈ 4.31 µM)	3.8 µg/mL (≈ 9.63 µM)	2.6 µg/mL (≈ 6.59 µM)	2 µg/mL (≈ 5.07 µM)	3.3 µg/mL (≈ 8.36 µM)
CSc1cnc2ccccc2c1[Se]CC#CCOC(=O)c1ccccc1C(=O)O	3.2 µg/mL (≈ 6.8 µM)	3.1 µg/mL (≈ 6.59 µM)	4 µg/mL (≈ 8.5 µM)	19.1 µg/mL (≈ 40.6 µM)	3.7 µg/mL (≈ 7.87 µM)
CSc1cnc2ccccc2c1[Se]CC#CCOC(=O)/C=C/c1ccccc1	4.3 µg/mL (≈ 9.5 µM)	3.1 µg/mL (≈ 6.85 µM)	17.8 µg/mL (≈ 39.3 µM)	43.9 µg/mL (≈ 97 µM)	4.7 µg/mL (≈ 10.4 µM)

Further lines, with some results ahead:

IC50 [1]	IC50 [3]	IC50 [4]	IC50 [5]	Compound	IC50 [2]
–	53.8 µg/mL (≈ 131 µM)	–	–	O=C(O)c1ccccc1C(=O)OCC#CCSc1cnc2ccccc2c1Cl	–
22.8 µg/mL (≈ 57.9 µM)	11.4 µg/mL (≈ 28.9 µM)	15.4 µg/mL (≈ 39.1 µM)	32.8 µg/mL (≈ 83.3 µM)	O=C(/C=C/c1ccccc1)OCC#CCSc1cnc2ccccc2c1Cl	48.8 µg/mL (≈ 124 µM)
36.1 µg/mL (≈ 85.2 µM)	18.1 µg/mL (≈ 42.7 µM)	14.5 µg/mL (≈ 34.2 µM)	35 µg/mL (≈ 82.6 µM)	CSc1cnc2ccccc2c1SCC#CCOC(=O)c1ccccc1C(=O)O	28.1 µg/mL (≈ 66.3 µM)
–	17.8 µg/mL (≈ 46.9 µM)	22.2 µg/mL (≈ 58.5 µM)	–	CSc1cnc2ccccc2c1SCC#CCOC(=O)c1ccccc1	–
2.2 µg/mL (≈ 5.16 µM)	2.1 µg/mL (≈ 4.92 µM)	1.9 µg/mL (≈ 4.46 µM)	3.5 µg/mL (≈ 8.21 µM)	CSc1cnc2ccccc2c1[Se]CC#CCOC(=O)c1ccccc1	3.6 µg/mL (≈ 8.44 µM)
34.2 µg/mL (≈ 98.4 µM)	5.5 µg/mL (≈ 15.8 µM)	13.2 µg/mL (≈ 38 µM)	34.7 µg/mL (≈ 99.9 µM)	CCOC(=O)OCC#CCSc1c(SC)cnc2ccccc12	33.1 µg/mL (≈ 95.3 µM)
71.9 µg/mL (≈ 177 µM)	9.4 µg/mL (≈ 23.2 µM)	18.1 µg/mL (≈ 44.6 µM)	–	CSc1cnc2ccccc2c1SCC#CCOC(=O)/C=C/c1ccccc1	66.6 µg/mL (≈ 164 µM)
–	14.7 µg/mL (≈ 34.2 µM)	50.9 µg/mL (≈ 118 µM)	–	C#CCSc1cnc2ccccc2c1SCC#CCOC(=O)/C=C/c1ccccc1	–
